Results reported in ChEMBL document CHEMBL3297654, “Synthesis, antimicrobial and cytotoxic activities, and structure-activity relationships of gypsogenin derivatives against human cancer cells” (Eur J Med Chem, 2014).
Activity calls are given as the source filed them. The calls are words filed in the database; no cut-off is given here.

Assays:
[1] = test system: Micrococcus luteus; assay: Antimicrobial activity against Micrococcus luteus ATCC 9341 assessed as zone of inhibition at 30 mg for 24 hrs at 30 degC by disk diffusion test; type: functional; settings: ATCC 9341, 24 h, read-out: DIZ
[2] = test system: Saccharomyces cerevisiae; assay: Antimicrobial activity against Saccharomyces cerevisiae ATCC 9763 assessed as zone of inhibition at 100 mg for 24 hrs at 30 degC by disk diffusion test; type: functional, organism-based
Method in brief: (§1)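 Yeast well-diffusion assay on Mueller Hinton agar following NCCLS disc susceptibility procedure. Compound stocks were 1000 µg/mL in DMSO. Yeast broth cultures (18–24 h) were adjusted to 0.5 McFarland, about 1×10^6 cells/mL. A 6 mm well was loaded with 30 µL compound. Plates were incubated at 30 °C for 24 h, and inhibition zones were measured in mm. C. glabrata and C. tropicalis were precultured in malt extract broth.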

[3] = test system: Nakaseomyces glabratus; assay: Antimicrobial activity against Candida glabrata assessed as zone of inhibition at 100 mg for 24 hrs at 30 degC by disk diffusion test; type: functional, organism-based; method in brief: as §1
[4] = test system: Cyberlindnera jadinii; assay: Antimicrobial activity against Candida utilis ATCC 9950 assessed as zone of inhibition at 100 mg for 24 hrs at 30 degC by disk diffusion test; type: functional, organism-based; method in brief: as §1
[5] = test system: Candida tropicalis; assay: Antimicrobial activity against Candida tropicalis assessed as zone of inhibition at 100 mg for 24 hrs at 30 degC by disk diffusion test; type: functional, organism-based; method in brief: as §1
[6] = test system: Proteus vulgaris; assay: Antimicrobial activity against Proteus vulgaris ATCC 33420 assessed as zone of inhibition at 10 mg by disk diffusion test; type: functional, organism-based
[7] = test system: Escherichia coli; assay: Antimicrobial activity against Escherichia coli ATCC 25922 assessed as zone of inhibition at 10 mg for 24 hrs at 37 degC by disk diffusion test; type: functional, organism-based
[8] = test system: Bacillus cereus; assay: Antimicrobial activity against Bacillus cereus ATCC 11778 assessed as zone of inhibition at 10 mg for 24 hrs at 30 degC by disk diffusion test; type: functional, organism-based
Method in brief: (§2)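 Well diffusion on Mueller Hinton agar per NCCLS disc susceptibility tests. DMSO stocks were 1000 µg/mL. Bacterial broth cultures (18–24 h) were adjusted to 0.5 McFarland, about 1×10^8 cells/mL. A 6 mm well received 30 µL compound. Incubation was 24 h at 30 °C, and zone diameters were read in mm. B. thuringiensis was a fecal clinical isolate grown in nutrient broth.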

[9] = test system: Enterococcus faecalis; assay: Antimicrobial activity against Enterococcus faecalis ATCC 29212 assessed as zone of inhibition at 10 mg for 24 hrs at 37 degC by disk diffusion test; type: functional
Method in brief: (§3)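 Agar well diffusion following NCCLS disc susceptibility guidance. Compounds were held as 1000 µg/mL stocks in DMSO. Broth cultures (18–24 h) were adjusted to 0.5 McFarland (1×10^8 cells/mL) and spread on Mueller Hinton agar. A 6 mm well was cut and filled with 30 µL compound. Plates were incubated 24 h at 37 °C, and the inhibition zone diameter was measured in mm.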

[10] = test system: Klebsiella pneumoniae; assay: Antimicrobial activity against Klebsiella pneumoniae ATCC 13882 assessed as zone of inhibition at 10 mg for 24 hrs at 37 degC by disk diffusion test; type: functional, organism-based; method in brief: as §3
[11] = test system: Bacillus thuringiensis; assay: Antimicrobial activity against Bacillus thuringiensis assessed as zone of inhibition at 10 mg for 24 hrs at 30 degC by disk diffusion test; type: functional, organism-based; method in brief: as §2
[12] = test system: Bacillus subtilis; assay: Antimicrobial activity against Bacillus subtilis ATCC 6633 assessed as zone of inhibition at 10 mg by disk diffusion test; type: functional, organism-based
[13] = test system: Pseudomonas aeruginosa; assay: Antimicrobial activity against Pseudomonas aeruginosa ATCC 35032 assessed as zone of inhibition at 10 mg for 24 hrs at 37 degC by disk diffusion test; type: functional, organism-based; method in brief: as §3
[14] = test system: SAOS-2; assay: Induction of necrosis in human Saos2 cells at 0.5 uM after 48 hrs by Hoechst 33258/propidium iodide staining based phase contrast microscopic analysis; type: functional
Method in brief: (§4)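 Cells in 48-well plates treated with 0.5, 10, 20 or 40 µM for 24 and 48 h. Values are read at 48 h, 20 µM for test agents and 0.5 µM for controls. Staining is Hoechst 33258/propidium iodide double staining with fluorescence microscopy. Blue nuclei are viable or early-to-mid apoptotic, and pink nuclei are late apoptotic or necrotic. Apoptosis and necrosis are scored from chromatin condensation as % of cells. Cells are grown at 37 °C in 5% CO2 in RPMI, DMEM or McCoy's 5A with 10–15% heat-inactivated FCS.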

[15] = Antiproliferative activity against human Saos2 cells after 24 and 72 hrs by MTT assay; type: functional, cell-based; settings: SAOS-2
Method in brief: (§5)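 ATCC human cell lines are kept in RPMI, DMEM or McCoy's 5A with 10–15% heat-inactivated FCS at 37 °C and 5% CO2. They are seeded at 1×10^4–1×10^5 cells/mL in 48-well plates and exposed to 0.5, 10, 20 or 40 µM. Viability is read by MTT (590 nm) at 24 and 72 h. Growth is expressed relative to untreated cells and IC50 is fitted, in triplicate.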

[16] = test system: Caco-2; assay: Induction of apoptosis in human Caco2 cells at 0.5 uM after 48 hrs by Hoechst 33258/propidium iodide staining based phase contrast microscopic analysis; type: functional; method in brief: as §4
[17] = test system: SAOS-2; assay: Induction of apoptosis in human Saos2 cells at 0.5 uM after 48 hrs by Hoechst 33258/propidium iodide staining based phase contrast microscopic analysis; type: functional; method in brief: as §4
[18] = test system: HT-29; assay: Antiproliferative activity against human HT-29 cells after 24 and 72 hrs by MTT assay; type: functional, cell-based; method in brief: as §5
[19] = test system: Caco-2; assay: Antiproliferative activity against human Caco2 cells after 24 and 72 hrs by MTT assay; type: functional, cell-based; method in brief: as §5
[20] = test system: HeLa; assay: Antiproliferative activity against human HeLa cells after 24 and 72 hrs by MTT assay; type: functional, cell-based; method in brief: as §5
[21] = test system: MCF7; assay: Antiproliferative activity against human MCF7 cells after 24 and 72 hrs by MTT assay; type: functional, cell-based; method in brief: as §5
[22] = test system: HL-60; assay: Induction of apoptosis in human HL60 cells at 0.5 uM after 48 hrs by Hoechst 33258/propidium iodide staining based phase contrast microscopic analysis; type: functional; method in brief: as §4
[23] = test system: HT-29; assay: Induction of apoptosis in human HT-29 cells at 0.5 uM after 48 hrs by Hoechst 33258/propidium iodide staining based phase contrast microscopic analysis; type: functional; method in brief: as §4
[24] = test system: MCF7; assay: Induction of apoptosis in human MCF7 cells at 0.5 uM after 48 hrs by Hoechst 33258/propidium iodide staining based phase contrast microscopic analysis; type: functional; method in brief: as §4
[25] = test system: Caco-2; assay: Induction of necrosis in human Caco2 cells at 0.5 uM after 48 hrs by Hoechst 33258/propidium iodide staining based phase contrast microscopic analysis; type: functional; method in brief: as §4
[26] = test system: HL-60; assay: Antiproliferative activity against human HL60 cells after 24 and 72 hrs by MTT assay; type: functional, cell-based; method in brief: as §5
[27] = test system: HT-29; assay: Induction of necrosis in human HT-29 cells at 0.5 uM after 48 hrs by Hoechst 33258/propidium iodide staining based phase contrast microscopic analysis; type: functional; method in brief: as §4
[28] = test system: HeLa; assay: Induction of apoptosis in human HeLa cells at 0.5 uM after 48 hrs by Hoechst 33258/propidium iodide staining based phase contrast microscopic analysis; type: functional; method in brief: as §4
[29] = test system: HeLa; assay: Induction of necrosis in human HeLa cells at 0.5 uM after 48 hrs by Hoechst 33258/propidium iodide staining based phase contrast microscopic analysis; type: functional; method in brief: as §4
[30] = test system: HL-60; assay: Induction of necrosis in human HL60 cells at 0.5 uM after 48 hrs by Hoechst 33258/propidium iodide staining based phase contrast microscopic analysis; type: functional; method in brief: as §4
[31] = test system: MCF7; assay: Induction of necrosis in human MCF7 cells at 0.5 uM after 48 hrs by Hoechst 33258/propidium iodide staining based phase contrast microscopic analysis; type: functional; method in brief: as §4
[32] = test system: Micrococcus luteus; assay: Antimicrobial activity against Micrococcus luteus ATCC 9341 assessed as zone of inhibition at 10 mg for 24 hrs at 30 degC by disk diffusion test; type: functional
[33] = test system: Salmonella typhimurium; assay: Antimicrobial activity against Salmonella typhimurium ATCC 14028 assessed as zone of inhibition at 10 mg for 24 hrs at 37 degC by disk diffusion test; type: functional; settings: Salmonella enterica subsp. enterica serovar Typhimurium
[34] = test system: Staphylococcus aureus; assay: Antimicrobial activity against Staphylococcus aureus ATCC 25923 assessed as zone of inhibition at 10 mg for 24 hrs at 37 degC by disk diffusion test; type: functional
[35] = test system: Staphylococcus epidermidis; assay: Antimicrobial activity against Staphylococcus epidermidis ATCC 12228 assessed as zone of inhibition at 10 mg for 24 hrs at 37 degC by disk diffusion test; type: functional
[36] = test system: Enterococcus faecalis; assay: Antimicrobial activity against Enterococcus faecalis ATCC 29212 assessed as zone of inhibition at 15 mg for 24 hrs at 37 degC by disk diffusion test; type: functional, organism-based
[37] = test system: Micrococcus luteus; assay: Antimicrobial activity against Micrococcus luteus ATCC 9341 assessed as zone of inhibition at 15 mg for 24 hrs at 30 degC by disk diffusion test; type: functional; settings: ATCC 9341, 24 h, read-out: DIZ
[38] = test system: Bacillus subtilis; assay: Antimicrobial activity against Bacillus subtilis ATCC 6633 assessed as zone of inhibition at 15 mgby disk diffusion test; type: functional

## O=C(N[C@H](CO)[C@H](O)c1ccc([N+](=O)[O-])cc1)C(Cl)Cl [CHLORAMPHENICOL]
[1]
  zone of inhibition at 30000 µg/disc: 25 mm

## NYSTATIN
[2]
  inhibition zone (IZ): 15 mm
[3]
  inhibition zone (IZ): 16 mm
[4]
  inhibition zone (IZ): 21 mm
[5]
  inhibition zone (IZ): 15 mm

## CC1(C)S[C@@H]2[C@H](NC(=O)[C@H](N)c3ccccc3)C(=O)N2[C@H]1C(=O)O [AMPICILLIN]
[6]
  diameter of the inhibition zone (DIZ): inactive
[7]
  diameter of the inhibition zone (DIZ): inactive
[8]
  diameter of the inhibition zone (DIZ): inactive
[9]; ATCC 29212, 24 h, read-out: DIZ
  zone of inhibition at 10000 µg/disc: 14 mm
[10]
  diameter of the inhibition zone (DIZ): inactive
[11]
  diameter of the inhibition zone (DIZ): inactive
[12]
  diameter of the inhibition zone (DIZ): inactive
[13]
  diameter of the inhibition zone (DIZ): inactive

## CC(=O)O[C@H]1C(=O)[C@@]2(C)[C@H]([C@H](OC(=O)c3ccccc3)[C@]3(O)C[C@H](OC(=O)[C@H](O)[C@@H](NC(=O)c4ccccc4)c4ccccc4)C(C)=C1C3(C)C)[C@]1(OC(C)=O)CO[C@@H]1C[C@@H]2O [PACLITAXEL]
[14]
  Activity: 1%
[15]
  IC50: 350 nM
[16]
  Activity: 52%
[17]
  Activity: 42%
[18]
  IC50: 290 nM
[19]
  IC50: 310 nM
[20]
  IC50: 290 nM
[21]
  IC50: 330 nM
[22]
  Activity: 53%
[23]
  Activity: 52%
[24]
  Activity: 50%
[25]
  Activity: 2%
[26]
  IC50: 320 nM
[27]
  Activity: 2%
[28]
  Activity: 44%
[29]
  Activity: 2%
[30]
  Activity: 0%
[31]
  Activity: 1%

## CN(C)[C@@H]1C(O)=C(C(N)=O)C(=O)[C@@]2(O)C(O)=C3C(=O)c4c(O)cccc4[C@@](C)(O)[C@H]3C[C@@H]12 [TETRACYCLINE]
[1]
  zone of inhibition at 30000 µg/disc: 26 mm

## GENTAMICIN
[6]
  inhibition zone (IZ): 24 mm
[32]
  inhibition zone (IZ): 15 mm
[7]
  inhibition zone (IZ): 21 mm
[33]
  inhibition zone (IZ): 16 mm
[34]
  inhibition zone (IZ): 20 mm
[8]
  inhibition zone (IZ): 24 mm
[35]
  inhibition zone (IZ): 17 mm
[9]
  inhibition zone (IZ): 11 mm
[10]
  inhibition zone (IZ): 19 mm
[11]
  inhibition zone (IZ): 21 mm
[12]
  inhibition zone (IZ): 20 mm
[13]
  inhibition zone (IZ): 20 mm

## COc1cccc2c1C(=O)c1c(O)c3c(c(O)c1C2=O)C[C@@](O)(C(=O)CO)C[C@@H]3O[C@H]1C[C@H](N)[C@H](O)[C@H](C)O1 [DOXORUBICIN]
[14]
  Activity: 34%
[15]
  IC50: 330 nM
[16]
  Activity: 4%
[17]
  Activity: 2%
[18]
  IC50: 310 nM
[19]
  IC50: 350 nM
[20]
  IC50: 340 nM
[22]
  Activity: 2%
[23]
  Activity: 5%
[24]
  Activity: 1%
[25]
  Activity: 47%
[26]
  IC50: 330 nM
[27]
  Activity: 49%
[28]
  Activity: 2%
[29]
  Activity: 28%
[30]
  Activity: 45%
[31]
  Activity: 44%

## CC[C@H]1OC(=O)[C@H](C)[C@@H](O[C@H]2C[C@@](C)(OC)[C@@H](O)[C@H](C)O2)[C@H](C)[C@@H](O[C@@H]2O[C@H](C)C[C@H](N(C)C)[C@H]2O)[C@](C)(O)C[C@@H](C)C(=O)[C@H](C)[C@@H](O)[C@]1(C)O [ERYTHROMYCIN]
[36]
  diameter of the inhibition zone (DIZ): inactive
[37]
  zone of inhibition at 15000 µg/disc: 30 mm
[38]
  diameter of the inhibition zone (DIZ): 25 mm
